Reference: PubChem BioAssay
Activity calls are given as the source filed them.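 Rule for the calls, unless noted: active = viability at or below 30% in both replicate assays; inconclusive = viability at or below 30% in just one of the two assays; inactive = the rest.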

What was measured:
[1] = Her2 expression decrease, cell viability multiplex – SKBR3 breast tumor cells, AlphaScreen, ATP viability, primary screen (AID 461;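 active = Her2 level under about 52% in both replicate screens, with viability over 70% of control, limit read from the data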;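 for Her2 level: lower value means less Her2 protein in the cells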;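 for viability: percent of carrier control wells set as 100% viability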); conditions: SKBR3 Her2 protein level, 18-24 h, measured here: SKBR3 viability, ATP luminescence, at 10 µM
[2] = target: Receptor tyrosine-protein kinase erbB-2 (Homo sapiens) (UniProt P04626); experiment: as above; conditions: 18-24 h, at 10 µM, stronger effect = lower value
[3] = reduced viability of SK-BR-3 breast cancer cells – cell-based, 24 h, human, pilot screen (AID 572;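 active = viability at or below 10% of carrier control in both of two separate runs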;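 note: compound exposure lasted between 18 and 24 h rather than exactly 24 h; 100% = carrier-treated control wells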); conditions: SK-BR-3 viability, CellTiter-Glo luminescence, at 10 µM, stronger effect = lower value
[4] = HUVEC growth inhibition – cell-based, human, primary screen (AID 575); conditions: HUVEC proliferation, CellTiter-Glo luminescence, 72 h; at 10 µM; stronger effect = lower value;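 note: 100% = median of untreated cell wells with 0.1% DMSO on each plate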
Outline: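 Material: primary human umbilical vein endothelial cells / Schedule: 72 h exposure, 37 °C, 5% CO2, 30 min RT equilibration / Signal: ATP-based CellTiter-Glo luminescent read / Read-out basis: percent of median DMSO-control luminescence / Control set: 32 DMSO-only cell-control wells (high), 32 MePR drug-control wells (low) per plate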

[5] = H69AR cell proliferation blockers – human, duplicate replicates, primary screen (AID 580;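 active = viability at or under a set limit in both replicates, limit being median viability minus 3 SD, cut at about 48% in these data, passing the limit was not always enough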;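 note: 100% = mean luminescence of untreated wells and 0% = no signal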); conditions: H69AR lung tumor cells viability, ATP luminescence, 72 h; at 10 µM; stronger effect = lower value
[6] = MRP1 drug-resistance reversers in H69AR cells – cell-based, doxorubicin co-treatment, pilot screen (AID 601;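 active = viability loss from added drug above about 55%, and viability with drug at most 40%, in both replicates, limit read from the data, passing the limit was not always enough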); conditions: CellTiter-Glo, 72 h, at 10 µM; for differential viability (reversal): stronger effect = higher value
[7] = yeast transport mutant growth inhibition pilot in 384-well plates, post-Golgi transport modulator project (AID 636; in the data active = inhibition above about 31%); conditions: absorbance 615 nm, about 18 h, stronger effect = higher value
[8] = growth suppression of yeast trafficking mutant, preliminary HTS, modulators of trafficking downstream of Golgi apparatus project, 1536-format plate, OD 615 nm (AID 637; in the data active = inhibition above about 30%); conditions: yeast transport mutant growth, absorbance 615 nm, 18 h; stronger effect = higher value
[9] = H69AR cells + 2 uM doxorubicin, measured here: viability with 2 uM doxorubicin, stronger effect = lower value
[10] = H69AR cells, compound alone cytotoxicity

Sequence of Receptor tyrosine-protein kinase erbB-2 (Homo sapiens) (P04626 whole entry, looked up): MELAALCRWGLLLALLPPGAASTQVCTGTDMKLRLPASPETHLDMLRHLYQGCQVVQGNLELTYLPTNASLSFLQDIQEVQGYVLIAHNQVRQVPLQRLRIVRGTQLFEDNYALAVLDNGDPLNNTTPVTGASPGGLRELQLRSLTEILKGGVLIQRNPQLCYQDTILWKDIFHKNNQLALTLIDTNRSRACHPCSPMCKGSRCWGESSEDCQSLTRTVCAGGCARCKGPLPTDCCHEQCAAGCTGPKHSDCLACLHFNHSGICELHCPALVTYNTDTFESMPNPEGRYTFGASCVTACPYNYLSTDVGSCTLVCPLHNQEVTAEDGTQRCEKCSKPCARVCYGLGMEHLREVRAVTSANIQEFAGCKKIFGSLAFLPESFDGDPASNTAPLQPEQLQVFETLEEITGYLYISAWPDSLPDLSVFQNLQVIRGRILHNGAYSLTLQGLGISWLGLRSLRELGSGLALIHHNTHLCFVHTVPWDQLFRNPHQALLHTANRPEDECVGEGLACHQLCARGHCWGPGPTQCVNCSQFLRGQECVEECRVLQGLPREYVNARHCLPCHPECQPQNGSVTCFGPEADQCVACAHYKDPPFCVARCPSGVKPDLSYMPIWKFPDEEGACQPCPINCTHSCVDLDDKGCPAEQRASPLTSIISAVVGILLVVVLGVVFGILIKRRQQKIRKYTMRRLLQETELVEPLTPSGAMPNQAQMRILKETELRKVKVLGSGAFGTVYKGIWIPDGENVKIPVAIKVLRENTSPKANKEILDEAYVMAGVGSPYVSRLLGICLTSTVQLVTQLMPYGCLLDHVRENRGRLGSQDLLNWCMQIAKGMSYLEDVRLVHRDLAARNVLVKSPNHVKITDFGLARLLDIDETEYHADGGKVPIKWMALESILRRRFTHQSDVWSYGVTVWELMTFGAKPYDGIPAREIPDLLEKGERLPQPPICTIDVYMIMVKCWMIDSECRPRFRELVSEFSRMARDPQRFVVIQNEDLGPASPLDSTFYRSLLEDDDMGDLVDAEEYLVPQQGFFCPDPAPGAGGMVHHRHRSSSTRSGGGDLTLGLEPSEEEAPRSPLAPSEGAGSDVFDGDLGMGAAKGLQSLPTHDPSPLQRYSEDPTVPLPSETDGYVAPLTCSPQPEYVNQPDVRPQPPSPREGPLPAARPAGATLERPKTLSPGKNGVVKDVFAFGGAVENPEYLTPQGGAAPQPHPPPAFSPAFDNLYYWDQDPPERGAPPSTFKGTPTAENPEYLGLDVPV

SMILES	viability [1] [%]	Her2 level [2]	viability [3]	viability [4]	viability [5]	differential viability (reversal) ([6]; H69AR cells + 2 uM doxorubicin)	viability [6, 9] [%]	viability [6, 10] [%]	inhibition [7]	inhibition [8]
CC1CCN(C(=O)CN2C(=O)C(C)(C)Oc3ccc(C(=O)NC4CCCC4)cc32)CC1	82	104% (inactive)	82% (inactive)	83.1% (inactive)	93.4% (inactive)	4.5% (inactive)	88.9	93.4	-5% (inactive)	-7.05% (inactive)
CCN(CC)CCn1c2ccccc2c2nc(C)sc21	113	96.5% (inactive)	113% (inactive)	104% (inactive)	92.6% (inactive)	-7.46% (inactive)	100	92.6	-5.32% (inactive)	-2.54% (inactive)
O=C(c1ccco1)N1CCN(c2cccc(Cl)c2)CC1	101	103% (inactive)	101% (inactive)	88.1% (inactive)	97.9% (inactive)	5.25% (inactive)	92.7	97.9	-0.93% (inactive)	-9.68% (inactive)
CCOC(=O)N1CCN(c2c(N3CCN(c4ccccc4OC)CC3)c(=O)c2=O)CC1	94.5	104% (inactive)	94.5% (inactive)	109% (inactive)	84.2% (inactive)	8.68% (inactive)	75.5	84.2	-4% (inactive)	-7.38% (inactive)
CCN(CC)C(=O)Cn1c(=O)n(Cc2ccccc2Cl)c2c1c(=O)n(C)c(=O)n2C	98	100% (inactive)	98% (inactive)	98.6% (inactive)	93.7% (inactive)	4.23% (inactive)	89.5	93.7	-0.93% (inactive)	-4.13% (inactive)
S=c1[nH]nc(-c2cccc(Br)c2)o1	91	130% (inactive)	91% (inactive)	88.2% (inactive)	96.1% (inactive)	3.51% (inactive)	92.6	96.1	-1.58% (inactive)	-8.83% (inactive)
Cc1noc(C)c1S(=O)(=O)N1CCC(C(=O)N2CCN(Cc3ccc4c(c3)OCO4)CC2)CC1	94	92.5% (inactive)	94% (inactive)	99% (inactive)	91.9% (inactive)	-6.75% (inactive)	98.6	91.9	-1.45% (inactive)	-0.63% (inactive)
